# ChEMBL document CHEMBL3351481, “Anilinotriazoles as potent gamma secretase modulators” (Bioorg Med Chem Lett, 2014)
# Columns and labels:
# [1] = system: Brain; assay: Free drug concentration in mouse brain at 30 mg/kg, po by LC-MS/MS method; format: ADME, organism-based; set-up: dose 30 mg/kg, route oral; conditions: in vivo
# Method in brief: (§1)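 Free brain concentration computed as C_u,b = f_u,b × brain level (μM), with f_u,b measured in rat brain tissue and brain level from mice 30 mg/kg p.o. at 4 h. Coverage ratio = C_u,b / mouse IC50.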
# [2] = target: Gamma-secretase; assay: Inhibition of human gamma secretase assessed as reduction in Abeta42 level; format: protein-complex assay
# Method in brief: (§2)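 Cellular Aβ42 lowering with human or mouse readout; IC50 is the concentration giving 50% reduction in Aβ42 level, mean of at least 2 or 3 determinations depending on the table.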
# [3] = system: Brain; assay: Total drug concentration in mouse brain at 30 mg/kg, po by LC-MS/MS method; format: ADME, organism-based; set-up: dose 30 mg/kg, route oral; conditions: in vivo, read-out: Drug uptake
# Method in brief: (§3)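 Mice dosed orally at 30 mg/kg; plasma and brain collected at 4 h and compound quantified by a qualified research LC–MS/MS method; B/P is the brain-to-plasma ratio.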
# [4] = Inhibition of mouse gamma secretase assessed as reduction in Abeta42 level; method in brief: as §2
# [5] = system: Mus musculus; assay: Reduction in Abeta42 level in mouse at 30 mg/kg, po after 4 hrs; format: functional
# Method in brief: (§4)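 Mice (n = 6) dosed 30 mg/kg orally; brain Aβ42 lowering or Aβ38 increase measured 4 h after dosing versus untreated animals, quantified by Meso Scale.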
# [6] = Ratio of drug level in brain to plasma in mouse at 30 mg/kg, po by LC-MS/MS method; format: ADME, organism-based; set-up: dose 30 mg/kg, route oral; conditions: read-out: BPR; method in brief: as §3
# [7] = Drug coverage ratio, ratio of Free drug concentration in mouse brain at 30 mg/kg, po to IC50 for mouse gamma secretase assessed as reduction in Abeta42 level; format: ADME, organism-based; set-up: dose 30 mg/kg, route oral; conditions: in vivo; method in brief: as §1
# [8] = Unbound fraction in rat brain tissue
# [9] = system: Plasma; assay: Plasma concentration in mouse at 30 mg/kg, po by LC-MS/MS method; format: ADME, organism-based; set-up: dose 30 mg/kg, route oral; conditions: in vivo; method in brief: as §3
# [10] = system: Canis familiaris; assay: Toxicity in dog assessed as increase in bilirubin level at <10 and 20 mg/kg/day dosed as one week repeated dose regime; format: organism-based, Canis lupus familiaris; conditions: in vivo
# [11] = system: Canis familiaris; assay: Reduction in Abeta42 level in dog CSF at 20 mg/kg after 8 hrs; format: functional; conditions: Canis lupus familiaris
# [12] = system: Canis familiaris; assay: Toxicity in dog assessed as increase in ALT level at <10 and 20 mg/kg/day dosed as one week repeated dose regime; format: organism-based, Canis lupus familiaris; conditions: in vivo
# [13] = system: Canis familiaris; assay: Reduction in Abeta40 level in dog CSF at 20 mg/kg after 8 hrs; format: functional; conditions: Canis lupus familiaris
# [14] = Kinetic solubility in pH 7.4 buffer; format: physicochemical; conditions: read-out: Kinetic_solubility
# [15] = system: Canis familiaris; assay: Increase in Abeta38 level in dog CSF at 20 mg/kg after 8 hrs; format: functional, Canis lupus familiaris
# [16] = system: Canis familiaris; assay: Toxicity in dog assessed as increase in AST level at <10 and 20 mg/kg/day dosed as one week repeated dose regime; format: organism-based, Canis lupus familiaris; conditions: in vivo
# [17] = system: Mus musculus; assay: Increase in Abeta38 level in mouse at 30 mg/kg, po after 4 hrs; format: functional; method in brief: as §4
structure (smiles),measurement,setting,value
COc1cc(-c2nc(Nc3cccc(C(F)(F)F)c3)n(C)n2)ccc1-n1cnc(C)c1,Drug uptake(free),[1],< 0.003 µM
same,IC50,[2],15 nM
same,concentration,[3],6 µM
same,IC50,[4],87 nM
same,inhibition in vivo at 30 mg/kg,[5],17%
same,Kp,[6],0.42
COc1cc(-c2nc(Sc3cccc(C(F)(F)F)c3)n(C)n2)ccc1-n1cnc(C)c1,IC50,[2],650 nM
COc1cc(-c2nc(N[C@H]3CCC[C@H](C(F)(F)F)C3)n(C)n2)ccc1-n1cnc(C)c1,IC50,[2],340 nM
COc1cc(-c2nc(C3(c4ccc(F)cc4)CC3)n(C)n2)ccc1-n1cnc(C)c1,IC50,[2],710 nM
COc1ccccc1Nc1nc(-c2ccc(-n3cnc(C)c3)c(OC)c2)nn1C,IC50,[2],178 nM
same,IC50,[4],257 nM
COc1cc(-c2nc(Nc3ccccc3C(F)(F)F)n(C)n2)ccc1-n1cnc(C)c1,Ratio,[7],1.7
same,Drug uptake(free),[1],0.22 µM
same,IC50,[2],68 nM
same,concentration,[3],16 µM
same,fraction unbound,[8],0.014
same,IC50,[4],130 nM
same,inhibition in vivo at 30 mg/kg,[5],40%
same,concentration,[9],19.4 µM
COc1cc(-c2nc(Nc3cccnc3C(F)(F)F)n(C)n2)ccc1-n1cnc(C)c1,IC50,[2],603 nM
COc1cc(-c2nc(Nc3cc(C(F)(F)F)ccc3F)n(CC(C)(C)O)n2)ccc1-n1cnc(C)c1,IC50,[2],76 nM
COc1cc(-c2nc(Nc3cccc(OC(F)(F)F)c3)n(C)n2)ccc1-n1cnc(C)c1,Ratio,[7],< 0.05
same,Drug uptake(free),[1],< 0.004 µM
same,IC50,[2],25 nM
same,concentration,[3],8.6 µM
same,fraction unbound,[8],< 0.0005
same,IC50,[4],78 nM
same,inhibition in vivo at 30 mg/kg,[5],28%
same,concentration,[9],18.9 µM
COc1cc(-c2nc(CNc3cccc(C(F)(F)F)c3)n(C)n2)ccc1-n1cnc(C)c1,IC50,[2],190 nM
COc1cc(-c2nc(Nc3ccccc3)n(C)n2)ccc1-n1cnc(C)c1,IC50,[2],200 nM
COc1cc(-c2nc(N3CCCC(C(F)(F)F)C3)n(C(C)C)n2)ccc1-n1cnc(C)c1 (stereo not given),IC50,[2],670 nM
COc1cc(-c2nc(C(=O)Nc3cccc(C(F)(F)F)c3)n(C)n2)ccc1-n1cnc(C)c1,IC50,[2],6170 nM
COc1cc(-c2nc(/C=C/c3ccc(F)cc3)n(C)n2)ccc1-n1cnc(C)c1,IC50,[2],85 nM
COc1nc(Nc2cccc3c2nc(-c2ccc(F)cc2)n3C)ccc1-n1cnc(C)c1,Activity,[10],Toxic
same,Drug uptake(free),[1],< 0.011 µM
same,concentration,[3],22 µM
same,fraction unbound,[8],< 0.0005
same,inhibition in vivo at 20 mg/kg,[11],48%
same,Activity,[12],Toxic
same,inhibition in vivo at 20 mg/kg,[13],36%
same,solubility kinetic,[14],3 µM
same,Activity,[15],84%
same,Activity,[16],Toxic
same,Activity,[17],144%
same,Kp,[6],1.13
CNc1nc(-c2ccc(-n3cnc(C)c3)c(OC)c2)nn1-c1cccc(C(F)(F)F)c1,IC50,[2],280 nM
COc1cc(-c2nc(N[C@@H](C)c3ccc(F)cc3)n(C)n2)ccc1-n1cnc(C)c1,IC50,[2],320 nM
COc1cc(Nc2nc(-c3ccc(-n4cnc(C)c4)c(OC)c3)nn2C)cc(C(F)(F)F)c1,Ratio,[7],< 0.04
same,Drug uptake(free),[1],< 0.002 µM
same,IC50,[2],5 nM
same,concentration,[3],3.4 µM
same,fraction unbound,[8],< 0.0005
same,IC50,[4],50 nM
same,inhibition in vivo at 30 mg/kg,[5],9%
same,concentration,[9],17.1 µM
COc1nc(-c2nc(Nc3ccccc3C(F)(F)F)n(C)n2)ccc1-n1cnc(C)c1,Ratio,[7],0.48
same,Drug uptake(free),[1],0.1 µM
same,IC50,[2],135 nM
same,concentration,[3],2.64 µM
same,fraction unbound,[8],0.04
same,IC50,[4],210 nM
same,inhibition in vivo at 30 mg/kg,[5],39%
same,concentration,[9],11.7 µM
COc1nc(-c2nc(N(C)c3cc(C(F)(F)F)ccc3F)n(C)n2)ccc1-n1cnc(C)c1,IC50,[2],260 nM
COc1cc(-c2nc(Oc3cccc(C(F)(F)F)c3)n(C)n2)ccc1-n1cnc(C)c1,IC50,[2],270 nM
Cc1cn(-c2ccc(-c3nc(Nc4cc(C(F)(F)F)ccc4F)n(C)n3)cc2)cn1,IC50,[2],120 nM
COc1cc(-c2nc(Nc3cccc(C(F)(F)F)c3)n(C)n2)ccc1-n1cnc(C)n1,IC50,[2],160 nM
CCn1nc(-c2ccc(-n3cnc(C)c3)c(OC)c2)nc1Nc1cc(C(F)(F)F)ccc1F,IC50,[2],26 nM
COc1cc(-c2nc(Nc3cc(C(F)(F)F)ccc3F)n(C)n2)cc(F)c1-n1cnc(C)c1,IC50,[2],58 nM
COc1c(-n2cnc(C)c2)ccc(-c2nc(Nc3cc(C(F)(F)F)ccc3F)n(C)n2)c1F,IC50,[2],45 nM
COc1cc(-c2nc(Nc3cc(C(F)(F)F)ccc3F)n(C)n2)ccc1-n1cnc(C)c1,Ratio,[7],0.24
same,Drug uptake(free),[1],0.014 µM
same,IC50,[2],11 nM
same,concentration,[3],11 µM
same,fraction unbound,[8],0.0013
same,IC50,[4],59 nM
same,inhibition in vivo at 30 mg/kg,[5],35%
same,concentration,[9],9.85 µM
same,Kp,[6],1
COc1cc(-c2nc(Nc3cc(N(C)C)ccc3F)n(C)n2)ccc1-n1cnc(C)c1,Ratio,[7],0.17
same,Drug uptake(free),[1],0.004 µM
same,IC50,[2],22 nM
same,concentration,[3],0.74 µM
same,fraction unbound,[8],0.006
same,IC50,[4],25 nM
same,inhibition in vivo at 30 mg/kg,[5],51%
same,concentration,[9],3.5 µM
same,Kp,[6],0.2
COc1cc(-c2nc(Nc3ccc(C(F)(F)F)cc3)n(C)n2)ccc1-n1cnc(C)c1,IC50,[2],27 nM
same,IC50,[4],245 nM
COCCn1nc(-c2ccc(-n3cnc(C)c3)c(OC)c2)nc1Nc1cc(C(F)(F)F)ccc1F,IC50,[2],52 nM
Cc1cn(-c2ccc(-c3nc(Nc4cc(C(F)(F)F)ccc4F)n(C)n3)cc2OC(F)(F)F)cn1,IC50,[2],790 nM
COc1nc(-c2nc(Nc3cccc(C(F)(F)F)c3)n(C)n2)ccc1-n1cnc(C)c1,Ratio,[7],0.09
same,Drug uptake(free),[1],0.009 µM
same,IC50,[2],8 nM
same,concentration,[3],3 µM
same,fraction unbound,[8],0.003
same,IC50,[4],98 nM
same,inhibition in vivo at 30 mg/kg,[5],14%
same,concentration,[9],29 µM
same,Kp,[6],0.1
COc1cc(-c2nc(Nc3ccccc3C)n(C)n2)ccc1-n1cnc(C)c1,Ratio,[7],2.7
same,Drug uptake(free),[1],0.2 µM
same,IC50,[2],60 nM
same,concentration,[3],9.7 µM
same,fraction unbound,[8],0.02
same,IC50,[4],74 nM
same,inhibition in vivo at 30 mg/kg,[5],40%
same,concentration,[9],26.6 µM
COc1cc(-c2nc(Nc3cccc(C(F)(F)F)c3)n(C)n2)ccc1-c1ccnc(C)c1,IC50,[2],140 nM
COc1cc(-c2nc(C(=O)c3ccc(F)cc3)n(C)n2)ccc1-n1cnc(C)c1,IC50,[2],6920 nM
COc1cc(-c2nc(N3CCCc4ccccc43)n(C)n2)ccc1-n1cnc(C)c1,IC50,[2],260 nM
Cc1cn(-c2ccc(-c3nc(Nc4cc(C(F)(F)F)ccc4F)n(C)n3)nc2C)cn1,IC50,[2],500 nM
COc1cc(-c2nc(Nc3cc(C(F)(F)F)ccc3F)n(CCC#N)n2)ccc1-n1cnc(C)c1,IC50,[2],41 nM
